Reference: ChEMBL document CHEMBL3120083, “Discovery of N-[4-[6-tert-butyl-5-methoxy-8-(6-methoxy-2-oxo-1H-pyridin-3-yl)-3-quinolyl]phenyl]methanesulfonamide (RG7109), a potent inhibitor of the hepatitis C virus NS5B polymerase” (J Med Chem, 2014)
Converted amounts (≈) assume the structure as drawn.

Tests used:
[1] = Oral bioavailability in Beagle dog at 3 mg/kg of compound as aqueous suspension; type: ADME, organism-based, Canis lupus familiaris; conditions: in vivo
[2] = AUC (0 to infinity) in Beagle dog at 3 mg/kg, po of compound as aqueous suspension; type: ADME, organism-based, Canis lupus familiaris; design: time infinity, dose 3 mg/kg, route oral; conditions: plasma
[3] = Drug uptake in Beagle dog at 3 mg/kg, po of compound as aqueous suspension measured at 8 hrs; type: ADME, organism-based, Canis lupus familiaris; design: dose 3 mg/kg, route oral; conditions: in vivo, read-out: Drug uptake
[4] = Cmax in Beagle dog at 3 mg/kg, po of compound as aqueous suspension; type: ADME, organism-based, Canis lupus familiaris; design: dose 3 mg/kg, route oral; conditions: in vivo
[5] = Half life in Beagle dog at 1 mg/kg, iv; type: ADME, organism-based, Canis lupus familiaris; design: dose 1 mg/kg, route intravenous; conditions: in vivo
Method in brief: (§1)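 Single intravenous bolus via tail vein or jugular cannula of dual-cannulated animals, vehicle 2% dimethyl acetamide/20% PEG400/23.4% HPBCD. EDTA blood typically taken at 0.08, 0.25, 0.5, 1, 2, 4, 6, 8 and 24 h from the remaining cannulas. Plasma drug measured by LC/MS/MS following acetonitrile protein precipitation.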

[6] = Volume of distribution at steady state in Beagle dog at 1 mg/kg, iv; type: ADME, organism-based, Canis lupus familiaris; design: dose 1 mg/kg, route intravenous; conditions: in vivo, read-out: Vdss; method in brief: as §1
[7] = Clearance in Beagle dog at 1 mg/kg, iv; type: ADME, organism-based, Canis lupus familiaris; design: dose 1 mg/kg, route intravenous; conditions: in vivo; method in brief: as §1
[8] = Oral bioavailability in Wistar/Han rat at 30 mg/kg of compound as aqueous suspension; type: ADME, organism-based; conditions: in vivo
[9] = AUC (0 to infinity) in Wistar/Han rat at 30 mg/kg, po of compound as aqueous suspension; type: ADME, organism-based; design: time infinity, dose 30 mg/kg, route oral; conditions: plasma
[10] = Drug uptake in Wistar/Han rat at 30 mg/kg, po of compound as aqueous suspension measured at 8 hrs; type: ADME, organism-based; design: dose 30 mg/kg, route oral; conditions: in vivo, read-out: Drug uptake
[11] = Cmax in Wistar/Han rat at 30 mg/kg, po of compound as aqueous suspension; type: ADME, organism-based; design: dose 30 mg/kg, route oral; conditions: in vivo
[12] = Half life in Wistar/Han rat at 3 mg/kg, iv; type: ADME, organism-based; design: dose 3 mg/kg, route intravenous; conditions: in vivo; method in brief: as §1
[13] = Volume of distribution at steady state in Wistar/Han rat at 3 mg/kg, iv; type: ADME, organism-based; design: dose 3 mg/kg, route intravenous; conditions: in vivo, read-out: Vdss; method in brief: as §1
[14] = Clearance in Wistar/Han rat at 3 mg/kg, iv; type: ADME, organism-based; design: dose 3 mg/kg, route intravenous; conditions: in vivo; method in brief: as §1
Hepatitis C virus [15] = assay: Antiviral activity against Hepatitis C virus genotype 1b clinical isolate RO-10 expressing NS5B assessed as inhibition of viral replication after 4 days by luciferase reporter gene assay; type: functional, organism-based, Hepacivirus hominis; conditions: genotype 1b clinical isolate RO-10, 96 h
Hepatitis C virus [16] = assay: Antiviral activity against Hepatitis C virus genotype 1b clinical isolate RO-8 expressing NS5B assessed as inhibition of viral replication after 4 days by luciferase reporter gene assay; type: functional, organism-based, Hepacivirus hominis; conditions: genotype 1b clinical isolate RO-8, 96 h
Hepatitis C virus [17] = assay: Antiviral activity against Hepatitis C virus genotype 1b clinical isolate RO-7 expressing NS5B assessed as inhibition of viral replication after 4 days by luciferase reporter gene assay; type: functional, organism-based, Hepacivirus hominis; conditions: genotype 1b clinical isolate RO-7, 96 h
Hepatitis C virus [18] = assay: Antiviral activity against Hepatitis C virus genotype 1b clinical isolate RO-4 expressing NS5B assessed as inhibition of viral replication after 4 days by luciferase reporter gene assay; type: functional, organism-based, Hepacivirus hominis; conditions: genotype 1b clinical isolate RO-4, 96 h
Hepatitis C virus [19] = assay: Antiviral activity against Hepatitis C virus genotype 1b clinical isolate RO-3 expressing NS5B assessed as inhibition of viral replication after 4 days by luciferase reporter gene assay; type: functional, organism-based, Hepacivirus hominis; conditions: genotype 1b clinical isolate RO-3, 96 h
Hepatitis C virus [20] = assay: Antiviral activity against Hepatitis C virus genotype 1b clinical isolate RO-2 expressing NS5B assessed as inhibition of viral replication after 4 days by luciferase reporter gene assay; type: functional, organism-based, Hepacivirus hominis; conditions: genotype 1b clinical isolate RO-2, 96 h
Hepatitis C virus [21] = assay: Antiviral activity against Hepatitis C virus genotype 1b clinical isolate RO-1 expressing NS5B assessed as inhibition of viral replication after 4 days by luciferase reporter gene assay; type: functional, organism-based, Hepacivirus hominis; conditions: genotype 1b clinical isolate RO-1, 96 h
Hepatitis C virus [22] = assay: Antiviral activity against Hepatitis C virus genotype 1b Con1 expressing NS5B assessed as inhibition of viral replication after 4 days by luciferase reporter gene assay; type: functional, organism-based, Hepacivirus hominis; conditions: isolate Con1, 96 h
Hepatitis C virus [23] = assay: Antiviral activity against Hepatitis C virus genotype 1a clinical isolate RO-41 expressing NS5B assessed as inhibition of viral replication after 4 days by luciferase reporter gene assay; type: functional, organism-based, Hepacivirus hominis; conditions: genotype 1a clinical isolate RO-41, 96 h
Hepatitis C virus [24] = assay: Antiviral activity against Hepatitis C virus genotype 1a clinical isolate RO-38 expressing NS5B assessed as inhibition of viral replication after 4 days by luciferase reporter gene assay; type: functional, organism-based, Hepacivirus hominis; conditions: genotype 1a clinical isolate RO-38, 96 h
Hepatitis C virus [25] = assay: Antiviral activity against Hepatitis C virus genotype 1a clinical isolate RO-35 expressing NS5B assessed as inhibition of viral replication after 4 days by luciferase reporter gene assay; type: functional, organism-based, Hepacivirus hominis; conditions: genotype 1a clinical isolate RO-35, 96 h
Hepatitis C virus [26] = assay: Antiviral activity against Hepatitis C virus genotype 1a clinical isolate RO-34 expressing NS5B assessed as inhibition of viral replication after 4 days by luciferase reporter gene assay; type: functional, organism-based, Hepacivirus hominis; conditions: genotype 1a clinical isolate RO-34, 96 h
Hepatitis C virus [27] = assay: Antiviral activity against Hepatitis C virus genotype 1a clinical isolate RO-33 expressing NS5B assessed as inhibition of viral replication after 4 days by luciferase reporter gene assay; type: functional, organism-based, Hepacivirus hominis; conditions: genotype 1a clinical isolate RO-33, 96 h
Hepatitis C virus [28] = assay: Antiviral activity against Hepatitis C virus genotype 1a clinical isolate RO-28 expressing NS5B assessed as inhibition of viral replication after 4 days by luciferase reporter gene assay; type: functional, organism-based, Hepacivirus hominis; conditions: genotype 1a clinical isolate RO-28, 96 h
Hepatitis C virus [29] = assay: Antiviral activity against Hepatitis C virus genotype 1a clinical isolate RO-24 expressing NS5B assessed as inhibition of viral replication after 4 days by luciferase reporter gene assay; type: functional, organism-based, Hepacivirus hominis; conditions: genotype 1a clinical isolate RO-24, 96 h
Hepatitis C virus [30] = assay: Antiviral activity against Hepatitis C virus genotype 1a clinical isolate RO-18 expressing NS5B assessed as inhibition of viral replication after 4 days by luciferase reporter gene assay; type: functional, organism-based, Hepacivirus hominis; conditions: genotype 1a clinical isolate RO-18, 96 h
Hepatitis C virus [31] = assay: Antiviral activity against Hepatitis C virus genotype 1a H77 expressing NS5B assessed as inhibition of viral replication after 4 days by luciferase reporter gene assay; type: functional, organism-based, Hepacivirus hominis; conditions: genotype 1a H77, 96 h
Hepatitis C virus [32] = assay: Ratio of EC50 for Hepatitis C virus genotype 1b Con1 in presence of human serum to EC50 for Hepatitis C virus genotype 1b Con1; type: functional, Hepacivirus hominis, isolate Con1
Hepatitis C virus [33] = assay: Ratio of EC50 for Hepatitis C virus genotype 1a H77 in presence of human serum to EC50 for Hepatitis C virus genotype 1a H77; type: functional, Hepacivirus hominis
Hepatitis C virus [34] = assay: Antiviral activity against Hepatitis C virus genotype 1b Con1 infected in human 2209-23 cells after 72 hrs by luciferase reporter gene assay in presence of 40% human serum; type: functional, organism-based, Hepacivirus hominis; conditions: isolate Con1, 2209-23, 72 h
Hepatitis C virus [35] = assay: Antiviral activity against Hepatitis C virus genotype 1a H77 infected in human 2209-23 cells after 72 hrs by luciferase reporter gene assay in presence of 40% human serum; type: functional, organism-based, Hepacivirus hominis; conditions: genotype 1a H77, 2209-23, 72 h
[36] = Ratio of EC50 for Hepatitis C virus genotype 1a H77 to EC50 for Hepatitis C virus genotype 1b Con1; type: functional
[37] = Thermodynamic solubility of the compound; type: physicochemical; conditions: read-out: Therm_solubility
Hepatitis C virus [38] = assay: Antiviral activity against Hepatitis C virus genotype 1b Con1 infected in human 2209-23 cells after 72 hrs by luciferase reporter gene assay; type: functional, organism-based, Hepacivirus hominis; conditions: isolate Con1, 2209-23, 72 h
Method in brief: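 Stable GT-1b Con1 subgenomic replicon cell line expressing a renilla luciferase reporter, used as the readout of inhibition. EC50 from luciferase signal, n 2.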

Hepatitis C virus [39] = assay: Antiviral activity against Hepatitis C virus genotype 1a H77 infected in human 2209-23 cells after 72 hrs by luciferase reporter gene assay; type: functional, organism-based, Hepacivirus hominis; conditions: genotype 1a H77, 2209-23, 72 h
Hepatitis C virus [40] = assay: Antiviral activity against Hepatitis C virus genotype 1b clinical isolate RO-9 expressing NS5B assessed as inhibition of viral replication after 4 days by luciferase reporter gene assay; type: functional, organism-based, Hepacivirus hominis; conditions: genotype 1b clinical isolate RO-9, 96 h

Question: What does the source list for `COc1ccc(-c2cc(C(C)(C)C)c(OC)c3cc(N4CC[C@H](CNS(C)(=O)=O)C4)cnc23)c(=O)[nH]1`?
Answer: bioavailability [1]: 36%; AUC(0-inf) [2]: 4200 ng·h/mL; concentration at 8 h [3]: 210 ng/mL; Cmax [4]: 360 ng/mL; half-life [5]: 5.1 h; Vd [6]: 1.5 L/kg; clearance [7]: 4.4 mL/min/kg; bioavailability [8]: 100%; AUC(0-inf) [9]: 37000 ng·h/mL; concentration at 8 h [10]: 1790 ng/mL; Cmax [11]: 3800 ng/mL; half-life [12]: 5.6 h; Vd [13]: 2.3 L/kg; clearance [14]: 13.8 mL/min/kg; EC50 (Hepatitis C virus [15]): 1.67 nM; EC50 (Hepatitis C virus [16]): 0.33 nM; EC50 (Hepatitis C virus [17]): 3.05 nM; EC50 (Hepatitis C virus [18]): 0.8 nM; EC50 (Hepatitis C virus [19]): 6.1 nM; EC50 (Hepatitis C virus [20]): 4 nM; EC50 (Hepatitis C virus [21]): 0.3 nM; EC50 (Hepatitis C virus [22]): 1.2 nM; EC50 (Hepatitis C virus [23]): 0.27 nM; EC50 (Hepatitis C virus [24]): 9.5 nM; EC50 (Hepatitis C virus [25]): 0.5 nM; EC50 (Hepatitis C virus [26]): 0.4 nM; EC50 (Hepatitis C virus [27]): 0.7 nM; EC50 (Hepatitis C virus [28]): 0.2 nM; EC50 (Hepatitis C virus [29]): 2.5 nM; EC50 (Hepatitis C virus [30]): 0.5 nM; EC50 (Hepatitis C virus [31]): 0.65 nM; Ratio EC50 (Hepatitis C virus [32]): 0.6; Ratio EC50 (Hepatitis C virus [33]): 0.6; EC50 (Hepatitis C virus [34]): 7.5 nM; EC90 (Hepatitis C virus [34]): 44 nM; EC50 (Hepatitis C virus [35]): 10 nM; EC90 (Hepatitis C virus [35]): 61 nM; Ratio EC50 [36]: 1.4; solubility thermodynamic [37]: 39 µg/mL (≈ 75.8 µM); EC50 (Hepatitis C virus [38]): 12 nM; EC50 (Hepatitis C virus [39]): 17 nM; EC50 (Hepatitis C virus [40]): 3.5 nM
